# Measured values taken from ChEMBL document CHEMBL3865847, “The synthesis and biological evaluation of alkyl and benzyl naphthyridinium analogs of eupolauridine as potential antimicrobial and cytotoxic agents” (Bioorg Med Chem, 2016).
# Tested on: not listed separately
# Experiment: Cytotoxicity against African green monkey Vero cells assessed as cell growth inhibition at 10 ug/ml after 48 hrs by neutral red dye based assay
# Type: toxicity
# Conditions: chlorocebus sabaeus
# Summary of the method: (§1)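 Cells kept in RPMI-1640 with 10% bovine serum and 60 µg/mL amikacin, 37 °C, 5% CO2. Seeded at 25,000 cells/well, left 24 h to adhere. Samples diluted in RPMI added, highest final concentration 10 µg/mL. Growth measured by neutral red uptake after 48 h exposure.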
row,Structure (SMILES),Activity
1,C[n+]1c2c3c(nc(-c4ccccc4)cc3c3ccccc31)-c1ccccc1-2.[I-],Non-Toxic
2,[Br-].c1ccc2c(c1)-c1nccc3cc[n+](Cc4ccc5ccccc5c4)c-2c13,Non-Toxic
3,C[n+]1ccc2c3c(nc4ccccc42)-c2ccccc2-c31.Cc1ccc(S(=O)(=O)[O-])cc1,Non-Toxic
4,C[n+]1ccc2cc(-c3ccccc3)nc3c2c1-c1ccccc1-3.[I-],Non-Toxic

# Tested on: not listed separately
# Experiment: Cytotoxicity against human SKOV3 cells assessed as cell growth inhibition after 48 hrs by neutral red dye based assay
# Type: functional
# Conditions: SK-OV-3, 48 h
# Summary of the method: as §1
row,Structure (SMILES),IC50
1,C[n+]1c2c3c(nc(-c4ccccc4)cc3c3ccccc31)-c1ccccc1-2.[I-],4.5 µg/mL
2,[Br-].c1ccc2c(c1)-c1nccc3cc[n+](Cc4ccc5ccccc5c4)c-2c13,< 1.1 µg/mL
3,C[n+]1ccc2c3c(nc4ccccc42)-c2ccccc2-c31.Cc1ccc(S(=O)(=O)[O-])cc1,1.3 µg/mL
4,C[n+]1ccc2cc(-c3ccccc3)nc3c2c1-c1ccccc1-3.[I-],< 1.1 µg/mL

# Tested on: Mycobacterium intracellulare
# Experiment: Antimicrobial activity against Mycobacterium intracellulare ATCC 23068
# Type: functional
# Conditions: not given
# Summary of the method: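 Mycobacterium grown 72 h in Middlebrook medium with OADC supplement, diluted 1:30 in broth. Incubated at 37 °C with diluted samples in 96-well plates, highest final 50 µg/mL, DMSO at most 2.5%. Absorbance at 630 nm. MIC = lowest concentration with 80% growth inhibition relative to controls; IC50 from concentration versus % growth plots.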
row,Structure (SMILES),MIC80
1,C[n+]1c2c3c(nc(-c4ccccc4)cc3c3ccccc31)-c1ccccc1-2.[I-],50 µg/mL
2,[Br-].c1ccc2c(c1)-c1nccc3cc[n+](Cc4ccc5ccccc5c4)c-2c13,50 µg/mL

# Tested on: Cryptococcus neoformans
# Experiment: Antimicrobial activity against Cryptococcus neoformans ATCC 52657
# Type: functional
# Conditions: not given
# Summary of the method: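 Grown in mycophil broth 72 h, hemocytometer-counted, diluted to 200,000 CFU/mL. Exposed to diluted samples in 96-well plates, maximum final 50 µg/mL (DMSO up to 2.5%), incubated 30 °C. A630 readout. MIC is the lowest concentration inhibiting 80% of growth versus controls; IC50 read from concentration versus % growth graphs.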
Structure (SMILES),IC50,MIC80
C[n+]1c2c3c(nc(-c4ccccc4)cc3c3ccccc31)-c1ccccc1-2.[I-],0.23 µg/mL,0.78 µg/mL
[Br-].c1ccc2c(c1)-c1nccc3cc[n+](Cc4ccc5ccccc5c4)c-2c13,0.3 µg/mL,0.39 µg/mL
C[n+]1ccc2c3c(nc4ccccc42)-c2ccccc2-c31.Cc1ccc(S(=O)(=O)[O-])cc1,1.93 µg/mL,6.25 µg/mL
C[n+]1ccc2cc(-c3ccccc3)nc3c2c1-c1ccccc1-3.[I-],0.4 µg/mL,0.78 µg/mL

# Tested on: Staphylococcus aureus
# Experiment: Antimicrobial activity against methicillin-resistant Staphylococcus aureus
# Type: functional
# Conditions: not given
# Summary of the method: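 MRSA precultured 24 h, diluted 1:50 in broth, added to serially diluted samples in 96-well plates (highest final DMSO 2.5%), incubated at 37 °C. Growth measured as absorbance at 630 nm versus controls. MIC is the lowest concentration giving 80% inhibition; IC50 (50% inhibition) is read from concentration versus % growth plots.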
row,Structure (SMILES),IC50
1,C[n+]1c2c3c(nc(-c4ccccc4)cc3c3ccccc31)-c1ccccc1-2.[I-],5 µg/mL
2,[Br-].c1ccc2c(c1)-c1nccc3cc[n+](Cc4ccc5ccccc5c4)c-2c13,22 µg/mL
3,C[n+]1ccc2cc(-c3ccccc3)nc3c2c1-c1ccccc1-3.[I-],20 µg/mL

# Tested on: Plasmodium falciparum
# Experiment: Antimalarial activity against Plasmodium falciparum D6 infected in RBC after 48 hrs by lactate dehydrogenase assay
# Type: functional
# Conditions: D6, 48 h
# Summary of the method: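 Parasites grown in A+ human erythrocytes in RPMI 1640 with 10% A+ human serum, 25 mM HEPES, 27 mM bicarbonate, 60 µg/mL amikacin, 37 °C under 90% N2/5% O2/5% CO2. Infected cells exposed 48 h in microtiter wells, highest concentration 4.8 µg/mL. Growth read by Malstat reagent (parasite LDH) with nitro blue tetrazolium reduction, absorbance 630 nm.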
row,Structure (SMILES),IC50
1,[Br-].c1ccc2c(c1)-c1nccc3cc[n+](Cc4ccc5ccccc5c4)c-2c13,0.0195 µg/mL
2,C[n+]1ccc2c3c(nc4ccccc42)-c2ccccc2-c31.Cc1ccc(S(=O)(=O)[O-])cc1,0.0385 µg/mL
3,C[n+]1ccc2cc(-c3ccccc3)nc3c2c1-c1ccccc1-3.[I-],0.46 µg/mL

# Tested on: Pseudomonas aeruginosa
# Experiment: Antimicrobial activity against Pseudomonas aeruginosa ATCC 15442
# Type: functional
# Conditions: not given
# Summary of the method: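 Pseudomonas grown 24 h in trypticase soy broth, diluted 1:50. Combined with diluted samples in 96-well plates, top final concentration 50 µg/mL (≤2.5% DMSO), 37 °C incubation. Growth read at 630 nm. MIC is the lowest tested concentration inhibiting 80% of growth versus controls; IC50 from concentration versus % growth graphs.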
row,Structure (SMILES),IC50
1,C[n+]1c2c3c(nc(-c4ccccc4)cc3c3ccccc31)-c1ccccc1-2.[I-],4 µg/mL
2,[Br-].c1ccc2c(c1)-c1nccc3cc[n+](Cc4ccc5ccccc5c4)c-2c13,30 µg/mL
3,C[n+]1ccc2c3c(nc4ccccc42)-c2ccccc2-c31.Cc1ccc(S(=O)(=O)[O-])cc1,50 µg/mL
4,C[n+]1ccc2cc(-c3ccccc3)nc3c2c1-c1ccccc1-3.[I-],25 µg/mL

# Tested on: Candida albicans
# Experiment: Antimicrobial activity against Candida albicans B311
# Type: functional
# Conditions: not given
# Summary of the method: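 Cultured in Sabouraud dextrose broth 24 h, counted by hemocytometer, diluted to 10,000 CFU/mL. Added to serially diluted samples in 96-well plates, top final concentration 50 µg/mL (≤2.5% DMSO), incubated 37 °C. Growth by A630. MIC is the lowest concentration giving 80% inhibition against controls; IC50 from concentration versus % growth plots.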
Structure (SMILES),IC50,MIC80
C[n+]1c2c3c(nc(-c4ccccc4)cc3c3ccccc31)-c1ccccc1-2.[I-],0.2 µg/mL,0.39 µg/mL
[Br-].c1ccc2c(c1)-c1nccc3cc[n+](Cc4ccc5ccccc5c4)c-2c13,0.67 µg/mL,0.78 µg/mL
C[n+]1ccc2c3c(nc4ccccc42)-c2ccccc2-c31.Cc1ccc(S(=O)(=O)[O-])cc1,35 µg/mL,
C[n+]1ccc2cc(-c3ccccc3)nc3c2c1-c1ccccc1-3.[I-],0.32 µg/mL,0.39 µg/mL

# Tested on: not listed separately
# Experiment: Inhibition of Candida albicans DNA topoisomerase 1 using pHOT1 as substrate after 30 mins by agarose gel electrophoresis
# Conditions: not given
# Summary of the method: (§2)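 Relaxation of supercoiled to relaxed DNA by TopoI measured with a commercial TopoI drug kit following kit protocol. IC50 calculated from dose-response curves of % inhibition versus concentration.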
row,Structure (SMILES),IC50
1,C[n+]1c2c3c(nc(-c4ccccc4)cc3c3ccccc31)-c1ccccc1-2.[I-],0.375 µg/mL
2,[Br-].c1ccc2c(c1)-c1nccc3cc[n+](Cc4ccc5ccccc5c4)c-2c13,21 µg/mL
3,C[n+]1ccc2c3c(nc4ccccc42)-c2ccccc2-c31.Cc1ccc(S(=O)(=O)[O-])cc1,0.7 µg/mL
4,C[n+]1ccc2cc(-c3ccccc3)nc3c2c1-c1ccccc1-3.[I-],35 µg/mL

# Target: T1, DNA topoisomerase 1 (Homo sapiens, UniProt P11387)
# T1 sequence (P11387 whole entry): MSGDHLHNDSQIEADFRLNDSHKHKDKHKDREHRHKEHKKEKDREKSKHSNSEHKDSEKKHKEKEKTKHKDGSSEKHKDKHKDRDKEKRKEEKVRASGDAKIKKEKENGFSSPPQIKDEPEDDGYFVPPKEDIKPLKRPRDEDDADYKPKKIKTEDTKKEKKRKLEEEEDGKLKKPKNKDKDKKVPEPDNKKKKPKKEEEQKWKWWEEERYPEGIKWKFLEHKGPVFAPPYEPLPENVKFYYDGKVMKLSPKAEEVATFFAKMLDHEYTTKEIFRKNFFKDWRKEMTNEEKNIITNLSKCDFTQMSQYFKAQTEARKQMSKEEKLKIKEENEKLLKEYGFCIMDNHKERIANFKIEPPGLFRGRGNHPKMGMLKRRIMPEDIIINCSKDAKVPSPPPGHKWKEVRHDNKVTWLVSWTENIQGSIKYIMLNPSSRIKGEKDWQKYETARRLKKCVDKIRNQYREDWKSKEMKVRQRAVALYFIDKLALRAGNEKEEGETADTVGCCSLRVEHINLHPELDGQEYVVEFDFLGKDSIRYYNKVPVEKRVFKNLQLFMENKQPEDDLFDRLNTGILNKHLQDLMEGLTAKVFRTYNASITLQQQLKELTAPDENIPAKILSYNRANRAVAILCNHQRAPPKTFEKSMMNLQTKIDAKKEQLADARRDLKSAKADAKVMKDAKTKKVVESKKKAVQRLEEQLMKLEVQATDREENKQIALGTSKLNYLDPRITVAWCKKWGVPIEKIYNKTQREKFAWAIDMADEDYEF
# Experiment: Inhibition of human DNA topoisomerase 1 using pHOT1 as substrate after 30 mins by agarose gel electrophoresis
# Conditions: not given
# Summary of the method: as §2
row,Structure (SMILES),IC50
1,C[n+]1c2c3c(nc(-c4ccccc4)cc3c3ccccc31)-c1ccccc1-2.[I-],1.01 µM
2,[Br-].c1ccc2c(c1)-c1nccc3cc[n+](Cc4ccc5ccccc5c4)c-2c13,70.5 µM
3,C[n+]1ccc2c3c(nc4ccccc42)-c2ccccc2-c31.Cc1ccc(S(=O)(=O)[O-])cc1,1.59 µM
4,C[n+]1ccc2cc(-c3ccccc3)nc3c2c1-c1ccccc1-3.[I-],28.4 µM

# Tested on: not listed separately
# Experiment: Cytotoxicity against human BT549 cells assessed as cell growth inhibition after 48 hrs by neutral red dye based assay
# Type: functional
# Conditions: BT-549, 48 h
# Summary of the method: as §1
row,Structure (SMILES),IC50
1,C[n+]1c2c3c(nc(-c4ccccc4)cc3c3ccccc31)-c1ccccc1-2.[I-],7.5 µg/mL
2,[Br-].c1ccc2c(c1)-c1nccc3cc[n+](Cc4ccc5ccccc5c4)c-2c13,> 10 µg/mL
3,C[n+]1ccc2c3c(nc4ccccc42)-c2ccccc2-c31.Cc1ccc(S(=O)(=O)[O-])cc1,7.5 µg/mL
4,C[n+]1ccc2cc(-c3ccccc3)nc3c2c1-c1ccccc1-3.[I-],6.2 µg/mL

# Tested on: not listed separately
# Experiment: Cytotoxicity against human KB cells assessed as cell growth inhibition after 48 hrs by neutral red dye based assay
# Type: functional
# Conditions: not given
# Summary of the method: as §1
row,Structure (SMILES),IC50
1,C[n+]1c2c3c(nc(-c4ccccc4)cc3c3ccccc31)-c1ccccc1-2.[I-],> 10 µg/mL
2,[Br-].c1ccc2c(c1)-c1nccc3cc[n+](Cc4ccc5ccccc5c4)c-2c13,6 µg/mL
3,C[n+]1ccc2c3c(nc4ccccc42)-c2ccccc2-c31.Cc1ccc(S(=O)(=O)[O-])cc1,4.4 µg/mL
4,C[n+]1ccc2cc(-c3ccccc3)nc3c2c1-c1ccccc1-3.[I-],7 µg/mL

# Tested on: Staphylococcus aureus
# Experiment: Antimicrobial activity against Staphylococcus aureus ATCC 6538
# Type: functional
# Conditions: not given
# Summary of the method: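 Staphylococcus aureus grown 24 h in Eugon broth, diluted 1:50 in broth, added to serially diluted samples in 96-well plates (highest final DMSO 2.5%), incubated at 37 °C. Growth measured at 630 nm versus controls. MIC is the lowest concentration inhibiting 80% of growth; IC50 (50% inhibition) comes from concentration versus % growth plots.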
row,Structure (SMILES),IC50
1,C[n+]1c2c3c(nc(-c4ccccc4)cc3c3ccccc31)-c1ccccc1-2.[I-],4.5 µg/mL
2,[Br-].c1ccc2c(c1)-c1nccc3cc[n+](Cc4ccc5ccccc5c4)c-2c13,20 µg/mL
3,C[n+]1ccc2cc(-c3ccccc3)nc3c2c1-c1ccccc1-3.[I-],20 µg/mL

# Tested on: not listed separately
# Experiment: Selectivity index, ratio of IC50 for human DNA topoisomerase 1 to IC50 for Candida albicans DNA topoisomerase 1
# Conditions: not given
row,Structure (SMILES),Ratio IC50
1,C[n+]1c2c3c(nc(-c4ccccc4)cc3c3ccccc31)-c1ccccc1-2.[I-],0.79
2,[Br-].c1ccc2c(c1)-c1nccc3cc[n+](Cc4ccc5ccccc5c4)c-2c13,0.7
3,C[n+]1ccc2cc(-c3ccccc3)nc3c2c1-c1ccccc1-3.[I-],2.92

# Tested on: not listed separately
# Experiment: Cytotoxicity against human SK-MEL cells assessed as cell growth inhibition after 48 hrs by neutral red dye based assay
# Type: functional
# Conditions: not given
# Summary of the method: as §1
row,Structure (SMILES),IC50
1,C[n+]1c2c3c(nc(-c4ccccc4)cc3c3ccccc31)-c1ccccc1-2.[I-],3.5 µg/mL
2,[Br-].c1ccc2c(c1)-c1nccc3cc[n+](Cc4ccc5ccccc5c4)c-2c13,< 1.1 µg/mL
3,C[n+]1ccc2c3c(nc4ccccc42)-c2ccccc2-c31.Cc1ccc(S(=O)(=O)[O-])cc1,> 10 µg/mL
4,C[n+]1ccc2cc(-c3ccccc3)nc3c2c1-c1ccccc1-3.[I-],9 µg/mL
